Blank lines part the entries; values can stand above or below the compound they belong to. Non-standard residues stand in square brackets, D forms with d. Residues, ends and D or L forms follow the SMILES beside them. *: point of attachment. Pro(cis-4-OPh) = O=C(O)[C@@H]1C[C@H](Oc2ccccc2)CN1; Bip = N[C@@H](Cc1ccc(-c2ccccc2)cc1)C(=O)O; X2 = CCCCCCCCCCCCCCCCCCS(=O)(=O)CCN*; Tle = CC(C)(C)[C@H](N)C(=O)O; X1 = CCCCCCCCCCCCCCCCCCSCCN*; NMeA = CN[C@@H](C)C(=O)O
How the values were obtained:
KOPN-8 [1] = assay: Induction of apoptosis in human KOPN8 cells assessed as viable cells at 10 uM after 24 hrs by AnnexinV/PI-staining based flow cytometry; type: functional; details: read-out: Activity
Method in brief: (§1)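 KOPN-8 cells treated with 1 or 10 μM compound, alone or as an equimolar two-compound mixture. Cultured for a time course, then stained with annexin V and propidium iodide. Read by flow cytometry; populations gated by annexin V/PI staining, including annexin V+/PI+ double positives.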

KOPN-8 [2] = assay: Induction of apoptosis in human KOPN8 cells assessed as late apoptotic cells at 10 uM after 72 hrs by AnnexinV/PI-staining based flow cytometry; type: functional; method in brief: as §1
[3] = Antiproliferative activity against human UM-SCC-178 cells assessed as growth inhibition after 48 hrs by PrestoBlue dye based fluorescence assay; type: functional, cell-based; details: UM-SCC-178, 48 h
KOPN-8 [4] = assay: Induction of apoptosis in human KOPN8 cells assessed as viable cells at 10 uM after 168 hrs by AnnexinV/PI-staining based flow cytometry; type: functional; details: read-out: Activity; method in brief: as §1
KOPN-8 [5] = assay: Induction of apoptosis in human KOPN8 cells assessed as late apoptotic cells at 10 uM after 24 hrs by AnnexinV/PI-staining based flow cytometry; type: functional; method in brief: as §1
MDA-MB-361 [6] = assay: Antiproliferative activity against human MDA-MB-361 cells assessed as growth inhibition after 48 hrs by PrestoBlue dye based fluorescence assay; type: functional, cell-based; details: MDA-MB-361, 48 h
KOPN-8 [7] = assay: Induction of apoptosis in human KOPN8 cells assessed as early apoptotic cells at 10 uM after 48 hrs by AnnexinV/PI-staining based flow cytometry; type: functional; method in brief: as §1
[8] = Drug level in C57BL/6 mouse plasma at 10 mg/kg, sc after 30 mins by LC-MS analysis; type: ADME, organism-based; details: in vivo, 0.5 h
Method in brief: (§2)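 Mice individually weighed, then given a single SC dose of 10 mg/kg. Blood taken by retro-orbital bleeding at set time points. Plasma levels measured by triple-quadrupole LC/MS; plasma half-life derived from these levels.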

KOPN-8 [9] = assay: Induction of apoptosis in human KOPN8 cells assessed as viable cells at 10 uM after 48 hrs by AnnexinV/PI-staining based flow cytometry; type: functional; details: read-out: Activity; method in brief: as §1
[10] = Antiproliferative activity against human UM-SCC-12 cells assessed as growth inhibition after 48 hrs by PrestoBlue dye based fluorescence assay; type: functional, cell-based; details: UM-SCC-12, 48 h
PC-3 = assay: Antiproliferative activity against human PC-3 cells assessed as growth inhibition after 48 hrs by PrestoBlue dye based fluorescence assay; type: functional, cell-based; details: PC-3, 48 h
KOPN-8 [11] = assay: Induction of apoptosis in human KOPN8 cells assessed as viable cells at 10 uM after 72 hrs by AnnexinV/PI-staining based flow cytometry; type: functional; details: read-out: Activity; method in brief: as §1
KOPN-8 [12] = assay: Induction of apoptosis in human KOPN8 cells assessed as early apoptotic cells at 10 uM after 72 hrs by AnnexinV/PI-staining based flow cytometry; type: functional; method in brief: as §1
KOPN-8 [13] = assay: Induction of apoptosis in human KOPN8 cells assessed as increase in caspase 9 activity at 0.1 to 50 uM after 24 hrs by Caspase-glo reagent based microplate reader analysis relative to control; type: functional; details: dose microM 0.1-50
KOPN-8 [14] = assay: Antiproliferative activity against human KOPN-8 cells assessed as growth inhibition after 48 hrs by PrestoBlue dye based fluorescence assay; type: functional, cell-based; details: KOPN-8, 48 h
KOPN-8 [15] = assay: Induction of apoptosis in human KOPN8 cells assessed as necrotic cells at 10 uM after 72 hrs by AnnexinV/PI-staining based flow cytometry; type: functional; method in brief: as §1
KOPN-8 [16] = assay: Induction of apoptosis in human KOPN8 cells assessed as early apoptotic cells at 10 uM after 168 hrs by AnnexinV/PI-staining based flow cytometry; type: functional; method in brief: as §1
KOPN-8 [17] = assay: Induction of apoptosis in human KOPN8 cells assessed as necrotic cells at 10 uM after 168 hrs by AnnexinV/PI-staining based flow cytometry; type: functional; method in brief: as §1
[18] = Tmax in C57BL/6 mouse at 10 mg/kg, sc by LC-MS analysis; type: ADME, organism-based; details: in vivo; method in brief: as §2
[19] = Cmax in C57BL/6 mouse at 10 mg/kg, sc by LC-MS analysis; type: ADME, organism-based; design: route subcutaneous, dose 10 mg/kg; details: in vivo; method in brief: as §2
[20] = Antiproliferative activity against human M263 cells assessed as growth inhibition after 48 hrs by PrestoBlue dye based fluorescence assay; type: functional, cell-based; details: M263, 48 h
KOPN-8 [21] = assay: Induction of apoptosis in human KOPN8 cells assessed as late apoptotic cells at 10 uM after 168 hrs by AnnexinV/PI-staining based flow cytometry; type: functional; method in brief: as §1
KOPN-8 [22] = assay: Induction of apoptosis in human KOPN8 cells assessed as late apoptotic cells at 10 uM after 48 hrs by AnnexinV/PI-staining based flow cytometry; type: functional; method in brief: as §1
T84 = assay: Antiproliferative activity against human T84 cells assessed as growth inhibition after 48 hrs by PrestoBlue dye based fluorescence assay; type: functional, cell-based; details: T84, 48 h
BT-474 = assay: Antiproliferative activity against human BT-474 cells assessed as growth inhibition after 48 hrs by PrestoBlue dye based fluorescence assay; type: functional, cell-based; details: BT-474, 48 h
KOPN-8 [23] = assay: Induction of apoptosis in human KOPN8 cells assessed as early apoptotic cells at 10 uM after 24 hrs by AnnexinV/PI-staining based flow cytometry; type: functional; method in brief: as §1
[24] = Antiproliferative activity against human UM-SCC-5 cells assessed as growth inhibition after 48 hrs by PrestoBlue dye based fluorescence assay; type: functional, cell-based; details: UM-SCC-5, 48 h
MDA-MB-361 [25] = assay: Antitumor activity against sc dosed human MDA-MB-361 cells xenografted in BALB mouse administered up to 12 days by caliper analysis; type: functional, organism-based; details: dose mg/kg 10-20, time 12.0 day
Method in brief: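 Tumor-bearing mice, subcutaneous engraftment model; compound given SC at 10 or 20 mg/kg in 2% Cremophor EL, 2×5 injections (10 doses total). Read-out is tumor growth delay in days, taken at a tumor volume of 500 mm3.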

[26] = Antiproliferative activity against human M233 cells assessed as growth inhibition after 48 hrs by PrestoBlue dye based fluorescence assay; type: functional, cell-based; details: M233, 48 h
THP-1 = assay: Antiproliferative activity against human THP1 cells assessed as growth inhibition after 48 hrs by PrestoBlue dye based fluorescence assay; type: functional, cell-based; details: THP-1, 48 h
KOPN-8 [27] = assay: Induction of apoptosis in human KOPN8 cells assessed as necrotic cells at 10 uM after 48 hrs by AnnexinV/PI-staining based flow cytometry; type: functional; method in brief: as §1
KOPN-8 [28] = assay: Induction of apoptosis in human KOPN8 cells assessed as necrotic cells at 10 uM after 24 hrs by AnnexinV/PI-staining based flow cytometry; type: functional; method in brief: as §1
HL-60 = assay: Antiproliferative activity against human HL60 cells assessed as growth inhibition after 48 hrs by PrestoBlue dye based fluorescence assay; type: functional, cell-based; details: HL-60, 48 h
HCT-116 = assay: Antiproliferative activity against human HCT116 cells assessed as growth inhibition after 48 hrs by PrestoBlue dye based fluorescence assay; type: functional, cell-based; details: HCT-116, 48 h
SK-MEL-28 = assay: Antiproliferative activity against human SK-MEL-28 cells assessed as growth inhibition after 48 hrs by PrestoBlue dye based fluorescence assay; type: functional, cell-based; details: SK-MEL-28, 48 h
[29] = Antiproliferative activity against human UM-SCC-6 cells assessed as growth inhibition after 48 hrs by PrestoBlue dye based fluorescence assay; type: functional, cell-based; details: UM-SCC-6, 48 h
[30] = Antiproliferative activity against human CEMTL cells assessed as growth inhibition after 48 hrs by PrestoBlue dye based fluorescence assay; type: functional, cell-based; details: CEM-TL
PANC-1 = assay: Antiproliferative activity against human PANC-1 cells assessed as growth inhibition after 48 hrs by PrestoBlue dye based fluorescence assay; type: functional, cell-based; details: PANC-1, 48 h
Hep 3B2 = assay: Antiproliferative activity against human Hep3B cells assessed as growth inhibition after 48 hrs by PrestoBlue dye based fluorescence assay; type: functional, cell-based
MCF7 = assay: Antiproliferative activity against human MCF7 cells assessed as growth inhibition after 48 hrs by PrestoBlue dye based fluorescence assay; type: functional, cell-based; details: MCF7, 48 h
LNCaP = assay: Antiproliferative activity against human LNCAP cells assessed as growth inhibition after 48 hrs by PrestoBlue dye based fluorescence assay; type: functional, cell-based
HepG2 = assay: Antiproliferative activity against human HepG2 cells assessed as growth inhibition after 48 hrs by PrestoBlue dye based fluorescence assay; type: functional, cell-based; details: HepG2, 48 h
SW480 = assay: Antiproliferative activity against human SW480 cells assessed as growth inhibition after 48 hrs by PrestoBlue dye based fluorescence assay; type: functional, cell-based; details: SW480, 48 h
FaDu = assay: Antiproliferative activity against human FADU cells assessed as growth inhibition after 48 hrs by PrestoBlue dye based fluorescence assay; type: functional, cell-based
T47D = assay: Antiproliferative activity against human T47D cells assessed as growth inhibition after 48 hrs by PrestoBlue dye based fluorescence assay; type: functional, cell-based

EC50 (MDA-MB-361 [6]): 1700 nM | Cp [8]: 7.5633 µM | EC50 (PC-3): 2200 nM | Tmax [18]: 16 h | Cmax [19]: 15.1265 µM | EC50 (BT-474): 320 nM | EC50 (THP-1): 8700 nM | EC50 (HL-60): 2000 nM
Structure (SMILES): CCCCCCCCCCCCCCCCCCSCCNC(=O)[C@H](Cc1ccc(-c2ccccc2)cc1)NC(=O)[C@@H]1C[C@H](Oc2ccccc2)CN1C(=O)[C@@H](NC(=O)[C@H](C)NC)C(C)(C)C (H-[NMeA][Tle][Pro(cis-4-OPh)][Bip]-X1)
viability at 10 µM (KOPN-8 [1]): 71% | Activity (KOPN-8 [2]): 22.4% | EC50 [3]: 2700 nM | viability at 10 µM (KOPN-8 [4]): 87.6% | Activity (KOPN-8 [5]): 20.3% | Activity (KOPN-8 [7]): 0.94% | viability at 10 µM (KOPN-8 [9]): 79.3% | EC50 [10]: 1100 nM | viability at 10 µM (KOPN-8 [11]): 74.9% | Activity (KOPN-8 [12]): 1.27% | fold change (FC) (KOPN-8 [13]): 1.5 | EC50 (KOPN-8 [14]): 1000 nM | Activity (KOPN-8 [15]): 1.41% | Activity (KOPN-8 [16]): 1.81% | Activity (KOPN-8 [17]): 0.63% | EC50 [20]: 2900 nM | Activity (KOPN-8 [21]): 9.97% | Activity (KOPN-8 [22]): 17.8% | EC50 (T84): 2000 nM | Activity (KOPN-8 [23]): 1.67% | EC50 [24]: 960 nM | Activity (MDA-MB-361 [25]): Dose-dependent effect | EC50 [26]: 9500 nM | Activity (KOPN-8 [27]): 1.97% | Activity (KOPN-8 [28]): 7.06%

EC50 (HCT-116): 1500 nM | EC50 (SK-MEL-28): 11300 nM | EC50 (PC-3): 2300 nM | EC50 (PANC-1): 4700 nM | EC50 (MCF7): 48200 nM | EC50 (LNCaP): 10500 nM | EC50 (HepG2): 2100 nM | EC50 (SW480): 25700 nM
Structure (SMILES): CCCCCCCCCCCCCCCCCCS(=O)(=O)CCNC(=O)[C@H](Cc1ccc(-c2ccccc2)cc1)NC(=O)[C@@H]1C[C@H](Oc2ccccc2)CN1C(=O)[C@@H](NC(=O)[C@H](C)NC)C(C)(C)C (H-[NMeA][Tle][Pro(cis-4-OPh)][Bip]-X2)
EC50 [29]: 4800 nM | EC50 [10]: 1100 nM | EC50 [30]: 14200 nM | EC50 (Hep 3B2): 240 nM | EC50 (FaDu): 640 nM

EC50 (T47D): 9000 nM | EC50 (HepG2): 5400 nM
Structure (SMILES): CCCCCCCCCCCCCCCc1cccc(O[C@H]2C[C@@H](C(=O)NCC(c3ccccc3)c3ccccc3)N(C(=O)[C@@H](NC(=O)[C@H](C)NC)C(C)(C)C)C2)c1
